Compound activity deposited in PubChem by several laboratories.
Hits are enriched below; roughly 2.1% of the tested compounds scored in any of these assays.
RanGTP-Impb inh – disruptors of Ran-importin-beta complex formation – biochemical, FRET, CFP-Ran, YFP-importin-beta, homogeneous, primary screen; cell-free CFP-Ran/YFP-importin-beta FRET ratio; inhibition, % (no concentration beside the values); 300,000 compounds, 1.1% hits; AID 2216;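 active means more than half of the replicate wells show a fall in the fluorescence ratio signal beyond about 16%, limit read from the data, passing the limit was not always enough; inconclusive means exactly half of the replicate wells pass the set limit; inactive means fewer than half of replicates pass the limit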
Runt-SMMHC FRET – blocks binding of human RUNX1 Runt domain to CBFb-SMMHC. 220,000 compounds, 0.74% hits. AID 1434. Cerulean-Runt/Venus-CBFb-SMMHC FRET ratio 530/480, 1 h. inhibition, % at 20 µM;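 active means mean inhibition across duplicate retests at 20 µM reaching about 50%, limit read from the data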;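 further: inhibitors lower the FRET ratio by blocking Runt binding to CBFb-SMMHC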
Target sequence (Q01196 whole entry, looked up, the tested form may be a part): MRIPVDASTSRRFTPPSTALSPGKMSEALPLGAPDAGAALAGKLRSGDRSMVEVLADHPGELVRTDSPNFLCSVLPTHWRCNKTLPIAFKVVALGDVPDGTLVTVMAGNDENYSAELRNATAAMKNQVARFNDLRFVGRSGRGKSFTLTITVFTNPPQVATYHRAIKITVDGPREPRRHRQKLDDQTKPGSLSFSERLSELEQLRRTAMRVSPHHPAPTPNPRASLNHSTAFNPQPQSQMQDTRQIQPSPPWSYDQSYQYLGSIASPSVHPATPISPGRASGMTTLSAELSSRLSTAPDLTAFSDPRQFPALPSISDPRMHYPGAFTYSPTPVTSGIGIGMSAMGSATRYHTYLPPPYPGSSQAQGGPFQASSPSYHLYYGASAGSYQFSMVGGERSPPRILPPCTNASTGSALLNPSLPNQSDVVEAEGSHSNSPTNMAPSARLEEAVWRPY
Target sequence (Q13951 whole entry, looked up, the tested form may be a part): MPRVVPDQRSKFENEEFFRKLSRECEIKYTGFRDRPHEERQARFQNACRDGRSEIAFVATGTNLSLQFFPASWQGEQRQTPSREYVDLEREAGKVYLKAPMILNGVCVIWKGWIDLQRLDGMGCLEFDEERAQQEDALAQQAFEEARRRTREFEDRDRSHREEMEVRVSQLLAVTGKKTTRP
Hck Nef HTS – inhibitors of human Hck kinase activated by Nef; Recombinant Hck-YEEI plus Nef, Z-Lyte FRET kinase assay; inhibition, % at 20 µM; 220,000 compounds, 0.68% hits;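 active means Hck-Nef kinase inhibition above about 50%, limit read from the data; inactive means inhibition below that limit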
L929 necroptosis – blocks zVAD induced death of L929 cells; 220,000 compounds, 0.38% hits; viability rescue, % at 10 µM; L929 zVAD necroptosis rescue, ATP luminescence, 24 h; with zVAD 60 µM; AID 1377;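 active means activation, scaled between plate controls, above about 75%, limit read from the data; inactive means activation under that limit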
Runt-CBFb FRET – Runt domain-CBFb interaction inhibition | Cerulean-Runt/Venus-CBFb FRET ratio 530/480, 1 h | 220,000 compounds, 0.46% hits | inhibition, % at 20 µM | Q01196+Q13951 | AID 1496;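 active means inhibition over about 50% at 20 µM in the single-dose screen, limit read from the data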
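Buffer or medium: Tris pH 7.5 buffer with BSA. Assay system: Cerulean-labeled Runt domain protein. Amount: each fluorescent fusion protein 100 nM. Read-out basis: loss of energy transfer signal. Incubation: 1 h compound exposure, room temperature. Probe or stimulus: Venus-CBFb binding partner, 100 nM. Detection: FRET, excitation 422 nm, emission at 530 and 480 nm.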
TNF necrop inh – TNF-alpha cell death inhibition in Jurkat FADD-/- cells. Jurkat FADD-/- TNF necroptosis rescue, ATP luminescence, 24 h; 0 = TNF only, 100 = no-TNF cells. activation (protection from cell death), % at 10 µM. 220,000 compounds, 0.068% hits;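 active means activation, meaning protection from cell death, of at least 50% relative to plate controls; inactive means activation below 50%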;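 further: necroptosis triggered by 40 ng/mL TNF-alpha added together with compound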
zVAD necrop conf – confirmed blocker of zVAD induced death in L929 cells; shares compounds with L929 necroptosis; L929 zVAD-induced necroptosis rescue, ATP luminescence, 24 h; activation (protection from necroptosis), % at 10 µM; 760 compounds, 16% hits;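 active means mean protection from necroptosis of at least 50% over duplicate tests; inactive means mean protection below 50%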
A number is an active result.

How did COCCN(C(=O)COC(=O)C1(C)CC1(Cl)Cl)c1c(N)n(Cc2ccccc2)c(=O)[nH]c1=O (stereo unspecified) do in these assays?
RanGTP-Impb inh: inactive

Results for c1ccc(-n2cnc3cc(NCc4ccncc4)ccc32)cc1 ?
RanGTP-Impb inh: inactive; Runt-SMMHC FRET: inactive; Hck Nef HTS: inactive; L929 necroptosis: 83.2; Runt-CBFb FRET: inactive; TNF necrop inh: inactive; zVAD necrop conf: 57.8

Results for O=C(NCC(O)c1ccccc1)c1cccs1 (stereo unspecified) ?
RanGTP-Impb inh: inactive

How did NNC(=O)COc1ccc(C(F)(F)F)cc1 do in these assays?
RanGTP-Impb inh: inconclusive; Runt-SMMHC FRET: inactive; Hck Nef HTS: inactive; L929 necroptosis: inactive; Runt-CBFb FRET: inactive; TNF necrop inh: inactive

What do the screens show for `CCCN(CCC)CCCNC(=O)c1cc2c(=O)n(C)c3ccccc3c2n1C`?
RanGTP-Impb inh: inactive; Runt-SMMHC FRET: inactive; Hck Nef HTS: inactive; L929 necroptosis: 79; Runt-CBFb FRET: inactive; TNF necrop inh: inactive; zVAD necrop conf: inactive

How did Cc1nn(Cc2ccccc2)c(C)c1NC(=O)c1cc2nc(-c3ccco3)cc(C(F)(F)F)n2n1 do in these assays?
RanGTP-Impb inh: inactive; Runt-SMMHC FRET: inactive; Hck Nef HTS: inactive; L929 necroptosis: inactive; Runt-CBFb FRET: inactive; TNF necrop inh: inactive

What do the screens show for `CNC(=O)CSc1nnc(NC(=O)C2CC(=O)N(c3ccccc3OC)C2)s1` (stereo unspecified)?
RanGTP-Impb inh: inactive

What do the screens show for `CC(=O)NC12CC3CC(C1)CC(C(=O)Nc1nc4ccc(S(C)(=O)=O)cc4s1)(C3)C2`?
RanGTP-Impb inh: inactive

What do the screens show for `COc1ccc(-n2c(NNC(C)=O)nc3sc4c(c3c2=O)CCCC4)cc1`?
RanGTP-Impb inh: inactive

How did COc1ccc(/C=N/Nc2nc3ccccc3[nH]2)cc1OC do in these assays?
RanGTP-Impb inh: inconclusive; Runt-SMMHC FRET: inactive; Hck Nef HTS: inactive; L929 necroptosis: 78.9; Runt-CBFb FRET: inactive; TNF necrop inh: inactive; zVAD necrop conf: inactive

Results for Cn1nc(C(C)(C)C)cc1NC(=O)Nc1cc(Cl)cc(Cl)c1 ?
RanGTP-Impb inh: inconclusive; Runt-SMMHC FRET: inactive; Hck Nef HTS: inactive; L929 necroptosis: 94; Runt-CBFb FRET: inactive; TNF necrop inh: inactive; zVAD necrop conf: 93

Results for COc1ccc(Cl)cc1NC(=O)C(C)N(C)Cc1cccc(Cl)c1Cl (stereo unspecified) ?
RanGTP-Impb inh: inactive; Runt-SMMHC FRET: inactive; Hck Nef HTS: inactive; L929 necroptosis: inactive; Runt-CBFb FRET: inactive; TNF necrop inh: inactive

What do the screens show for `COc1cc(NC(=O)c2cccnc2Sc2ccc(Cl)cc2)cc(OC)c1OC`?
RanGTP-Impb inh: inactive; Runt-SMMHC FRET: inactive; Hck Nef HTS: inactive; L929 necroptosis: 76.9; Runt-CBFb FRET: inactive; TNF necrop inh: inactive; zVAD necrop conf: inactive

Results for O=C(NNC(=O)c1cc(-c2ccncc2)nc2ccccc12)c1ccccc1O ?
RanGTP-Impb inh: inactive

Results for Cc1ccc(C)c(OC(=O)CN2C(=O)c3ccccc3C2=O)c1 ?
RanGTP-Impb inh: inactive

How did O=C(CSc1nnnn1-c1ccc(O)cc1)Nc1cccc(S(=O)(=O)N2CCCC2)c1 do in these assays?
RanGTP-Impb inh: inactive; Runt-SMMHC FRET: inactive; Hck Nef HTS: inactive; L929 necroptosis: 88.0; Runt-CBFb FRET: inactive; TNF necrop inh: inactive; zVAD necrop conf: 89.2

Results for NC(Cc1c[nH]c2ccccc12)C(=O)NCc1ccccc1 (stereo unspecified) ?
RanGTP-Impb inh: inactive

Results for Cc1ccc(NC(=O)COc2ccc(-c3nnco3)cc2)cc1S(=O)(=O)N1CCOCC1 ?
RanGTP-Impb inh: inconclusive; Runt-SMMHC FRET: inactive; Hck Nef HTS: inactive; L929 necroptosis: 78.4; Runt-CBFb FRET: inactive; TNF necrop inh: inactive; zVAD necrop conf: inactive

Results for COc1ccc(S(=O)(=O)N2CCC(NC(=O)c3cccnc3)CC2)cc1 ?
RanGTP-Impb inh: inactive

How did O=C(COc1ccccc1)Nc1ccc2[nH]c(=O)[nH]c2c1 do in these assays?
RanGTP-Impb inh: inactive; Runt-SMMHC FRET: inactive; Hck Nef HTS: inactive; L929 necroptosis: 76.5; Runt-CBFb FRET: inactive; TNF necrop inh: inactive; zVAD necrop conf: inactive

How did CCN(CC)CCn1c2ccccc2c2cnc(N)c(C#N)c21 do in these assays?
RanGTP-Impb inh: inactive; Runt-SMMHC FRET: inactive; Hck Nef HTS: inactive; L929 necroptosis: 75.2; Runt-CBFb FRET: inactive; TNF necrop inh: inactive; zVAD necrop conf: 70.0

How did C(=N\Nc1nc2ccccc2[nH]1)/c1ccc2c(c1)OCCO2 do in these assays?
RanGTP-Impb inh: inactive; Runt-SMMHC FRET: inactive; Hck Nef HTS: inactive; L929 necroptosis: 81.7; Runt-CBFb FRET: inactive; TNF necrop inh: inactive; zVAD necrop conf: inactive

How did Cc1ccc(NC(=O)Nc2cccnc2)cc1NC(=O)Nc1cccnc1 do in these assays?
RanGTP-Impb inh: inactive; Runt-SMMHC FRET: inactive; Hck Nef HTS: inactive; L929 necroptosis: 77; Runt-CBFb FRET: inactive; TNF necrop inh: inactive; zVAD necrop conf: inactive

How did C(=N\Nc1nc2ccccc2s1)/c1cccs1 do in these assays?
RanGTP-Impb inh: inactive; Runt-SMMHC FRET: inactive; Hck Nef HTS: inactive; L929 necroptosis: 82; Runt-CBFb FRET: inactive; TNF necrop inh: inactive; zVAD necrop conf: inactive

Results for CCOc1ccc(S(=O)(=O)NC(Cc2cnc[nH]2)C(=O)O)cc1 (stereo unspecified) ?
RanGTP-Impb inh: inactive; Runt-SMMHC FRET: inactive; Hck Nef HTS: inactive; L929 necroptosis: inactive; Runt-CBFb FRET: inactive; TNF necrop inh: inactive

What do the screens show for `COc1ccc2nc(SCC(=O)N3CCCCCC3)c(C#N)cc2c1`?
RanGTP-Impb inh: inactive; Runt-SMMHC FRET: inactive; Hck Nef HTS: inactive; L929 necroptosis: inactive; Runt-CBFb FRET: inactive; TNF necrop inh: inactive

What do the screens show for `CC(=O)c1ccc2noc(-c3ccccc3)c2c1`?
RanGTP-Impb inh: inactive; Hck Nef HTS: inactive; L929 necroptosis: 76.4; TNF necrop inh: inactive; zVAD necrop conf: inactive

How did CS(=O)(=O)c1nc(S(=O)(=O)c2ccc(Cl)cc2)c(NCCCn2ccnc2)s1 do in these assays?
RanGTP-Impb inh: inactive

Results for C/C(=N\NC(=O)c1ccc(NS(=O)(=O)c2cccs2)cc1)c1ccc(C(C)(C)C)cc1 ?
RanGTP-Impb inh: inactive; Runt-SMMHC FRET: inactive; Hck Nef HTS: inactive; L929 necroptosis: 82; Runt-CBFb FRET: inactive; TNF necrop inh: inactive; zVAD necrop conf: inactive

How did CC(=O)Nc1cccc(/C(C)=N/Nc2nc3ccccc3s2)c1 do in these assays?
RanGTP-Impb inh: inactive; Runt-SMMHC FRET: inactive; Hck Nef HTS: inactive; L929 necroptosis: 78; Runt-CBFb FRET: inactive; TNF necrop inh: inactive; zVAD necrop conf: inactive
